What was measured:
[1] = molecular target: T1, Leucine-rich repeat serine/threonine-protein kinase 2 (Homo sapiens, UniProt Q5S007); test: Inhibition of autophosphorylation of LRRK2 in human HEK293 cells; assay type: cell-based
[2] = molecular target: T1, Leucine-rich repeat serine/threonine-protein kinase 2; test: Inhibition of LRRK2 using FAM-LRRKtide as substrate after 120 mins by microfluidic capillary electrophoresis assay
[3] = Solubility of the compound; assay type: physicochemical
MDCK = test: Efflux ratio of permeability from basolateral to apical over apical to basolateral side in MDCK cells expressing human MDR1; details: dog
Cytochrome P450 1A2 = molecular target: T2, Cytochrome P450 1A2 (Homo sapiens, UniProt P05177); test: Time dependent inhibition of CYP1A2; assay type: ADME
T2 sequence (P05177 whole entry): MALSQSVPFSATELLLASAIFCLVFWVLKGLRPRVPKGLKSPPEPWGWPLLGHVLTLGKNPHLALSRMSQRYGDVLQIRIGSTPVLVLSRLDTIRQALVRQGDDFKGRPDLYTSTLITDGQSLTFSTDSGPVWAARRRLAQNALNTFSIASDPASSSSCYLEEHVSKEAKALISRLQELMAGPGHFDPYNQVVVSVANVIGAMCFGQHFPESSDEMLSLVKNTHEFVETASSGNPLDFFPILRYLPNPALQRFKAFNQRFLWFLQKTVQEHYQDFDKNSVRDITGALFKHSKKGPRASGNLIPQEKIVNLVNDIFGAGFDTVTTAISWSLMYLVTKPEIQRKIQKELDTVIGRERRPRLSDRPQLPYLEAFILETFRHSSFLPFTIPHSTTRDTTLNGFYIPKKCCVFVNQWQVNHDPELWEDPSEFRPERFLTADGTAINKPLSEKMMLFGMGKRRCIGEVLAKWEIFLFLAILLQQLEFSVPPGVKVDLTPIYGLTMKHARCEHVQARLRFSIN

[4] = Selectivity ratio of Ki for TTK to Ki for LRRK2
Procedure, shortened: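 Ratio computed as TTK Ki, from a Lanthascreen assay, divided by LRRK2 Ki from the biochemical assay.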

[5] = Selectivity ratio of Ki for JAK2 to Ki for LRRK2
Procedure, shortened: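 Ratio computed as JAK2 Ki divided by LRRK2 Ki, both from biochemical assays.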

[6] = molecular target: T3, Dual specificity protein kinase TTK (Homo sapiens) (UniProt P33981); test: Inhibition of TTK at 0.1 uM
T3 sequence (whole entry): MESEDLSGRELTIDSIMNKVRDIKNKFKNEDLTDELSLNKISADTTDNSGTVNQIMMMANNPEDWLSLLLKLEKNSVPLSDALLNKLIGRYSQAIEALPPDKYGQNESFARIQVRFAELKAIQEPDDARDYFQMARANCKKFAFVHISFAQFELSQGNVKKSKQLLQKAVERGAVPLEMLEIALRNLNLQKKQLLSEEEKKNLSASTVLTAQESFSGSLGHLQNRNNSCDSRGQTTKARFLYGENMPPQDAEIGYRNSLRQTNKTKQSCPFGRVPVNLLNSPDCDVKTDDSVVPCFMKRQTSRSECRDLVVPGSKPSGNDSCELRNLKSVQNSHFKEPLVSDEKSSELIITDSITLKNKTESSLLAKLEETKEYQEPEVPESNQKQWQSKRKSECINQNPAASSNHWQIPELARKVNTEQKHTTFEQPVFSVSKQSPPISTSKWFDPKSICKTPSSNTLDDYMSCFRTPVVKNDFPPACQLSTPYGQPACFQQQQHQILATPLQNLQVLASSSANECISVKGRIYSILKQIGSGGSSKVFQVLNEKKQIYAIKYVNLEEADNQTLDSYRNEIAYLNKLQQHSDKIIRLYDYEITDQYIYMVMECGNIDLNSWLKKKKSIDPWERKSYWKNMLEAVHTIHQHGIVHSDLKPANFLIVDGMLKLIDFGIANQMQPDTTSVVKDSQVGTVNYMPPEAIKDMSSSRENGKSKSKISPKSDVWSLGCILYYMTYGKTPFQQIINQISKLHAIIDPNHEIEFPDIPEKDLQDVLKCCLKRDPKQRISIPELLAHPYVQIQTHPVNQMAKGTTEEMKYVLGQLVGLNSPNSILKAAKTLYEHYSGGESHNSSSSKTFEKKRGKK
Procedure, shortened: (§1)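 Percent inhibition of TTK activity measured at 0.1 μM and 1 μM in a kinase selectivity profiling panel.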

MDR1 (human) = test: Apparent permeability from apical to basolateral side of MDCK cells expressing human MDR1; assay type: ADME, cell-based, Canis lupus familiaris; details: dog
Procedure, shortened: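 Transport measured in an MDCK cell line transfected with human P-gp (MDR1); apical-to-basolateral and basolateral-to-apical permeability determined; efflux ratio taken as (B−A)/(A−B).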

[7] = Plasma protein binding in rat; assay type: ADME, cell-free; details: read-out: PPB (converted)
Procedure, shortened: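 Plasma protein binding measured in vitro in rat plasma; used to convert total clearance to unbound clearance and total to unbound plasma levels.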

Mus musculus [8] = organism: Mus musculus; test: Genotoxicity in mouse by micronucleus study; assay type: toxicity, organism-based; details: in vivo
[9] = Clearance in rat hepatocytes; assay type: ADME, cell-based, Liver, Hepatocyte
Procedure, shortened: (§2)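 Metabolic stability determined in vitro in cryopreserved hepatocytes, human and rat.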

[10] = molecular target: T4, Dual specificity protein kinase TTK (Homo sapiens, UniProt P33981); test: Inhibition of TTK
T4 sequence (P33981 whole entry): T3 sequence (whole entry)
Procedure, shortened: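 TTK Ki determined in a Lanthascreen biochemical assay.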

[11] = Clearance in human hepatocytes; assay type: ADME, cell-based, Liver, Hepatocyte; procedure, shortened: as §2
PBL = test: Genotoxicity in human PBL assessed as induction of micronuclei formation; assay type: toxicity, cell-based
[12] = molecular target: T3, Dual specificity protein kinase TTK (Homo sapiens); test: Inhibition of TTK at 1 uM; procedure, shortened: as §1
Rattus norvegicus [13] = test: Genotoxicity in Sprague-Dawley rat assessed as micronucleated polychromatic erythrocytes in bone marrow at 100 mg/kg, po qd for 2 days; assay type: toxicity, organism-based; parameters: dose 100 mg/kg, route oral; details: in vivo, 48 h
Rattus norvegicus [14] = test: Unbound plasma AUC (0 to 24 hrs) in Sprague-Dawley rat at 50 mg/kg, po administered for 7 days; assay type: ADME, organism-based; parameters: dose 50 mg/kg, route oral; details: in vivo
Rattus norvegicus [15] = test: Unbound plasma AUC (0 to 24 hrs) in Sprague-Dawley rat at 100 mg/kg, po administered for 7 days; assay type: ADME, organism-based; parameters: dose 100 mg/kg, route oral; details: in vivo
[16] = molecular target: T1, Leucine-rich repeat serine/threonine-protein kinase 2; details: 0.1 uM
Mus musculus [17] = test: Inhibition of LRRK2 G2019S mutant phosphorylation at Ser1292 in po dosed BAC transgenic mouse brain after 1 to 24 hrs; assay type: functional, organism-based
Procedure, shortened: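 Single oral dose of 15 or 50 mg/kg in G2019S human LRRK2 BAC transgenic mice. Hippocampus sampled at 1, 3, 6 and 12 h (n = 4/dose) and at 24 h (n = 1) to measure pSer1292 LRRK2 and brain compound levels. Inhibition expressed relative to vehicle-dosed mice (n = 3), with a direct inhibition PK/PD model fitted.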

Rattus norvegicus [18] = test: Unbound plasma AUC (0 to 24 hrs) in Sprague-Dawley rat at 10 mg/kg, po administered for 7 days; assay type: ADME, organism-based; parameters: dose 10 mg/kg, route oral; details: in vivo
[19] = molecular target: 5-hydroxytryptamine receptor 2B (Homo sapiens) (UniProt P41595); test: Inhibition of recombinant human 5HT2B receptor expressed in CHO cells at 10 uM; assay type: cell-based
Rattus norvegicus [20] = test: Unbound plasma AUC (0 to 24 hrs) in Sprague-Dawley rat at 100 mg/kg, po qd for 2 days; assay type: ADME, organism-based; parameters: dose 100 mg/kg, route oral; details: in vivo
Cynomolgus monkey [21] = test: Unbound plasma AUC (0 to 24 hrs) in cynomolgus monkey at 65 mg/kg, po administered for 7 days; assay type: ADME, organism-based, Macaca fascicularis; parameters: dose 65 mg/kg, route oral; details: in vivo
Mus musculus [22] = test: Inhibition of LRRK2 G2019S mutant phosphorylation at Ser1292 in ip dosed BAC transgenic mouse brain after 1 to 24 hrs; assay type: functional, organism-based
Procedure, shortened: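 Single ip injection of 10 or 50 mg/kg in BAC transgenic mice expressing human G2019S LRRK2. Hippocampus collected at 1, 2.5 or 6 h post-dose (n = 3/dose). pSer1292 LRRK2 and compound concentration measured in brain. Percent inhibition normalised to vehicle-dosed mice (n = 3), with a direct inhibition model fitted to the data.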

[23] = Ratio of unbound drug level in brain to plasma in cynomolgus monkey at 10 to 65 mg/kg, po administered for 7 days; assay type: ADME, organism-based, Macaca fascicularis; parameters: dose 10-65 mg/kg, route oral; details: brain and plasma (unbound)
Procedure, shortened: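 Cynomolgus monkeys in a 7-day repeat-dose toxicity study at 10, 25 and 65 mg/kg. Terminal brain and CSF levels were taken 24 h after the day-7 dose. Total brain/plasma levels were converted to an unbound brain/unbound plasma ratio using in vitro plasma and brain protein binding values.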

Cynomolgus monkey [24] = test: Unbound plasma AUC (0 to 24 hrs) in cynomolgus monkey at 25 mg/kg, po administered for 7 days; assay type: ADME, organism-based, Macaca fascicularis; parameters: dose 25 mg/kg, route oral; details: in vivo
[25] = Plasma protein binding in cynomolgus monkey; assay type: ADME, cell-free, Macaca fascicularis; details: read-out: PPB (converted)
Rattus norvegicus [26] = test: Toxicity in Sprague-Dawley rat assessed as mortality at 10 to 100 mg/kg, po administered for 7 days; assay type: organism-based; parameters: dose 10-100 mg/kg, route oral; details: in vivo, 168 h
Nucleic Acid = test: Ratio of drug level CSF to unbound drug level in plasma in cynomolgus monkey at 10 to 65 mg/kg, po administered for 7 days; assay type: ADME, organism-based, Macaca fascicularis; parameters: dose 10-65 mg/kg, route oral; details: in vivo, 168 h
Procedure, shortened: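 Cynomolgus monkeys in a 7-day repeat-dose toxicity study at 10, 25 and 65 mg/kg. Terminal CSF and plasma levels were taken 24 h after the last dose on day 7. Plasma drug was converted to unbound using in vitro plasma protein binding, and the ratio is expressed as CSF over unbound plasma.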

[27] = molecular target: ALK tyrosine kinase receptor (Homo sapiens) (UniProt Q9UM73); test: Inhibition of ALK at 0.1 uM
Procedure, shortened: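 Percent inhibition measured in a commercial kinase selectivity profiling panel, with compound tested at a single concentration of 0.1 μM.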

Cynomolgus monkey [28] = test: Unbound plasma AUC (0 to 24 hrs) in cynomolgus monkey at 10 mg/kg, po administered for 7 days; assay type: ADME, organism-based, Macaca fascicularis; parameters: dose 10 mg/kg, route oral; details: in vivo

T1 sequence (Q5S007 whole entry): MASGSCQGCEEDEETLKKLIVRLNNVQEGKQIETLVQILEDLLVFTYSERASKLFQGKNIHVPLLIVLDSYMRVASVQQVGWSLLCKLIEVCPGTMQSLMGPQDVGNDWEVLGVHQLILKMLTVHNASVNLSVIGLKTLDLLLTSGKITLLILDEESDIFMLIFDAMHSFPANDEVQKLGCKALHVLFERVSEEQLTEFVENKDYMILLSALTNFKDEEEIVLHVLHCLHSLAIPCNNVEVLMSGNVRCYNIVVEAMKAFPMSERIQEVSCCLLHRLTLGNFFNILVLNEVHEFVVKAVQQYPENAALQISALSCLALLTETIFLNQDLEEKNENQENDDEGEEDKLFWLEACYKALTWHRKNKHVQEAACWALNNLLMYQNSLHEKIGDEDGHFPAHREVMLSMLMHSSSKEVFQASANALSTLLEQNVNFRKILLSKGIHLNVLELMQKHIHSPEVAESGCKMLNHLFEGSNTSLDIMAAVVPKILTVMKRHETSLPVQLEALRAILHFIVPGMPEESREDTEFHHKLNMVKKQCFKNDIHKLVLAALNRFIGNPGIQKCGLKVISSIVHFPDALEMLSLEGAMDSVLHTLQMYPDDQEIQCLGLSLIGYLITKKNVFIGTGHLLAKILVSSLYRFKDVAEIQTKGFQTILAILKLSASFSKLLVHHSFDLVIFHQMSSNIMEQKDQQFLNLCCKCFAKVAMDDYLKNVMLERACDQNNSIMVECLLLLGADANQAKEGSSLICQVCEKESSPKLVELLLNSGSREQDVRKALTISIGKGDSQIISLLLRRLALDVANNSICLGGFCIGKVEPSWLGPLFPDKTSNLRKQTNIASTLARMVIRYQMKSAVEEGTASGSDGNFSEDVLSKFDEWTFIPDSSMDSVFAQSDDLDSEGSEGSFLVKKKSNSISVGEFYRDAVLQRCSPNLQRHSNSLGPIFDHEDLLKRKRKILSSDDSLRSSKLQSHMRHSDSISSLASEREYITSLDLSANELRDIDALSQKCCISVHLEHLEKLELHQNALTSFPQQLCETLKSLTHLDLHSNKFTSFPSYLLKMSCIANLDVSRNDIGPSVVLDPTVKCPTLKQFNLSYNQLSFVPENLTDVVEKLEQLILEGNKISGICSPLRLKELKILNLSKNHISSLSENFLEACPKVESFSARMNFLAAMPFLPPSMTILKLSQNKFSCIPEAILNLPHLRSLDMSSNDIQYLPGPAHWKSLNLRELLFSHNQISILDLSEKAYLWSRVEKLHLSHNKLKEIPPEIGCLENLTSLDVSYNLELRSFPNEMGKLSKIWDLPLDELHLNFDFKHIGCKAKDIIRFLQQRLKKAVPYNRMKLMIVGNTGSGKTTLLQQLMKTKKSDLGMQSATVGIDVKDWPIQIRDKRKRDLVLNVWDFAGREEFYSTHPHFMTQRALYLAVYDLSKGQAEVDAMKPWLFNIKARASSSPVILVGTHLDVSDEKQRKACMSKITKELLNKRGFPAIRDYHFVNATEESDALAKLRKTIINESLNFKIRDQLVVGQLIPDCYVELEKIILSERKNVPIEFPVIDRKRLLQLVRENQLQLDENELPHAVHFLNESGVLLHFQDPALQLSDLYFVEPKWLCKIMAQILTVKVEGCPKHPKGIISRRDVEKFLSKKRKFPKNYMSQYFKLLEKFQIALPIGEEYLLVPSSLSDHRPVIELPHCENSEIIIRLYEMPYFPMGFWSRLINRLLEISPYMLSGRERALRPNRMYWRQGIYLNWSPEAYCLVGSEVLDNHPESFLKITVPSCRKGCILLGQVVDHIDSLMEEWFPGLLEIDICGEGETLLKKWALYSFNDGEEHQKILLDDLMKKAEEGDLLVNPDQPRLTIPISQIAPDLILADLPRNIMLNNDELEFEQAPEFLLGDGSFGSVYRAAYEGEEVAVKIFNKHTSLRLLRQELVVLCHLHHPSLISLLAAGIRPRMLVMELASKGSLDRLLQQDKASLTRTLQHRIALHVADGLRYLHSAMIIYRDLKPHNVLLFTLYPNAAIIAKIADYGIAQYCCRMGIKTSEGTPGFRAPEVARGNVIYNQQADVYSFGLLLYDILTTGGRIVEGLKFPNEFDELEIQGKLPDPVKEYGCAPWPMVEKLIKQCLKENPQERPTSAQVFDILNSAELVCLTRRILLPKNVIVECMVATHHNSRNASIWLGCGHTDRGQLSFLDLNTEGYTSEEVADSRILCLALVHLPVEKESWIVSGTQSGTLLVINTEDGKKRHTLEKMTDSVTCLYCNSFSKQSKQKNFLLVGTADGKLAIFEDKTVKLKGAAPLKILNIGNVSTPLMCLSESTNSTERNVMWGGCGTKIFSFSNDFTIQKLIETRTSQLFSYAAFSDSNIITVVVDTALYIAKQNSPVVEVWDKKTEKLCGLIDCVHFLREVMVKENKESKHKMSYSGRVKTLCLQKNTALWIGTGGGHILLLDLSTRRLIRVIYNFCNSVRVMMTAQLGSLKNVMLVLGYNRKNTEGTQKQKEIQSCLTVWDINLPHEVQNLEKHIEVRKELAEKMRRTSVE
Chain of 5-hydroxytryptamine receptor 2B (Homo sapiens) (P41595 whole entry): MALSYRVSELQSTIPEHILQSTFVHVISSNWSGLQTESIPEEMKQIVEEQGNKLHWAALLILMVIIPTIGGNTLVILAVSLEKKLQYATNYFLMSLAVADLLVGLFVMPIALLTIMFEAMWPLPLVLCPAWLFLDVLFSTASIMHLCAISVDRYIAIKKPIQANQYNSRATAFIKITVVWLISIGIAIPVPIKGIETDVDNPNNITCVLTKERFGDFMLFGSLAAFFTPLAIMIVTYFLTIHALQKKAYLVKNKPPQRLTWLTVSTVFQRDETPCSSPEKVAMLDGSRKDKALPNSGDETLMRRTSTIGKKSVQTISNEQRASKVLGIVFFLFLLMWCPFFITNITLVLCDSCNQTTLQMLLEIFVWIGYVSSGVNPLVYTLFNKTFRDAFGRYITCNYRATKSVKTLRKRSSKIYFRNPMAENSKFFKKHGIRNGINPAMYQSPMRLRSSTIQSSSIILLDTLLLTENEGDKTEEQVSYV
Chain of ALK tyrosine kinase receptor (Homo sapiens) (Q9UM73 19-1620 limits assumed): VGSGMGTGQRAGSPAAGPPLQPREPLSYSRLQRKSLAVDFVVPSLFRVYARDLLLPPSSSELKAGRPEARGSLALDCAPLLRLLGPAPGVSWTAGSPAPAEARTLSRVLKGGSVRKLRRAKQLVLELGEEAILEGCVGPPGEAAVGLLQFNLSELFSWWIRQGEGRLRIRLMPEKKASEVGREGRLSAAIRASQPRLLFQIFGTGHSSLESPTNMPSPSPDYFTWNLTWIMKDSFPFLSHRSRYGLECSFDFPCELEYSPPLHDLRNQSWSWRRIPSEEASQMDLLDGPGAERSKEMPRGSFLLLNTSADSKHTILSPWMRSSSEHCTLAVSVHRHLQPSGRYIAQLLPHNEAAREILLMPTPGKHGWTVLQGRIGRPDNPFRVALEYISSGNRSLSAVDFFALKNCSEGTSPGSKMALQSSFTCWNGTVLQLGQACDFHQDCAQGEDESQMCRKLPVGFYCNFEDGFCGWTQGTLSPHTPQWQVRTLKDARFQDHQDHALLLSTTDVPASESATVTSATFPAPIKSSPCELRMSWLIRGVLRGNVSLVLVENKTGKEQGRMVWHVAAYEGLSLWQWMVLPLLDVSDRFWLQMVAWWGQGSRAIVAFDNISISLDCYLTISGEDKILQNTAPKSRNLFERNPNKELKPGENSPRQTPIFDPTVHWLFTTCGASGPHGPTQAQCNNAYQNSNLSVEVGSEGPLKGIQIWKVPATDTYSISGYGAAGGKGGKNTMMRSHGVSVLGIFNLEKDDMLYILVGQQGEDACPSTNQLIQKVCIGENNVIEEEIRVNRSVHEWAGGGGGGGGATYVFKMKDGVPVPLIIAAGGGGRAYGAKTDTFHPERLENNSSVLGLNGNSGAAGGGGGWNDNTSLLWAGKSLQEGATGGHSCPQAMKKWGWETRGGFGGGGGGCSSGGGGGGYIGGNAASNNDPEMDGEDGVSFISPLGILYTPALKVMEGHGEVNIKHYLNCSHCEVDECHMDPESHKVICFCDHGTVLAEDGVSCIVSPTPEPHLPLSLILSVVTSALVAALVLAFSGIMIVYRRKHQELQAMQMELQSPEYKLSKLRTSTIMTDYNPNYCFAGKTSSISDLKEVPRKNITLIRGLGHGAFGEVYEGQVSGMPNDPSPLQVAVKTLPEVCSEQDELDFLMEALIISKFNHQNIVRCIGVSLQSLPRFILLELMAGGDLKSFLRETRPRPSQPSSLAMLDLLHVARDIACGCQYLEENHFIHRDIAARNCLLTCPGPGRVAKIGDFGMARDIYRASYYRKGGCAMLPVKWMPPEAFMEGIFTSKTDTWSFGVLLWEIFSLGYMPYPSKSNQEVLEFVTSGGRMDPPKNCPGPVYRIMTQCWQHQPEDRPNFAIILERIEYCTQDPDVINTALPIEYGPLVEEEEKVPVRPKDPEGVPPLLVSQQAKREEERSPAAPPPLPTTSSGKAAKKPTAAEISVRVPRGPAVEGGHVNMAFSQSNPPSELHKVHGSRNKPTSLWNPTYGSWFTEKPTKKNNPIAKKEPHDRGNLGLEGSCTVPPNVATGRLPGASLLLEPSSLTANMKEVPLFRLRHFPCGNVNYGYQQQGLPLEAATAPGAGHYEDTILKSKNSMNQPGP

For `CNc1nc(Nc2ccc(-c3nnnn3C)cc2Cl)ncc1C(F)(F)F`, the IC50 [1] was 100 nM, the Ki [2] was 8 nM and the solubility [3] was “Insoluble”. For the same compound, the Ratio (MDCK) was 0.7, the “inhibition (INH)” value (Cytochrome P450 1A2) was “Active” and the Ratio Ki [4] was 3.3.

In the case of `CNc1nc(Nc2ccc(C(=O)N3CCOCC3)cc2OC)ncc1C(F)(F)F`, the Ratio Ki [5] is reported as greater than 1930, the inhibition [6] is reported as 55% and the Papp A→B (MDR1 (human)) is reported as 18.2 ×10⁻⁶ cm/s. The fraction unbound [7] was 0.137, the Activity (Mus musculus [8]) was “Toxic” and the IC50 [1] was 9 nM. The Ki [2] was 2 nM, the CLhep predicted [9] was 7.6 mL/min/kg and the Ki [10] was 25 nM. For the same compound, the Ratio (MDCK) was 1.2, the CLhep predicted [11] was 1.8 mL/min/kg and the Activity (PBL) was “Toxic”. It also gave an inhibition [12] of 98% and a Ratio Ki [4] of 13.

In the case of `CCNc1nc(Nc2cc(F)c(C(=O)N3CCOCC3)cc2OC)ncc1C(F)(F)F`, the Ratio Ki [5] is reported as greater than 3200, the Activity (Rattus norvegicus [13]) is reported as “Non-toxic” and the fAUC (Rattus norvegicus [14]) is reported as 3.9 µM·h. It also gave an inhibition [6] greater than 65%, a fAUC (Rattus norvegicus [15]) of 4.7 µM·h and a Papp A→B (MDR1 (human)) of 10.4 ×10⁻⁶ cm/s. The fraction unbound [7] was 0.034, the inhibition [16] was greater than 65% and the inhibition (Mus musculus [17]) was “Dose-dependent effect”. The fAUC (Rattus norvegicus [18]) was 0.8 µM·h, the IC50 [1] was 9 nM and the Ki [2] was 1 nM. It also gave a CLhep predicted [9] of 14 mL/min/kg, an inhibition [19] greater than 70% and a Ratio (MDCK) of 0.9. For the same compound, the CLhep predicted [11] was 3.2 mL/min/kg, the fAUC (Rattus norvegicus [20]) was 5.95 µM·h and the fAUC (Cynomolgus monkey [21]) was 7.8 µM·h. The inhibition (Mus musculus [22]) was “Dose-dependent effect”, the Kp uu at 168 h [23] was 0.6 and the fAUC (Cynomolgus monkey [24]) was 3.1 µM·h. For the same compound, the fraction unbound [25] was 0.055, the Activity (Rattus norvegicus [26]) was “Non-toxic” and the Ratio (Nucleic Acid) was 0.82. The inhibition [27] was greater than 65%, the fAUC (Cynomolgus monkey [28]) was 0.8 µM·h and the Ratio Ki [4] was 53.

From ChEMBL document CHEMBL2176933 (J Med Chem, 2012)
